From ChEMBL document CHEMBL2401652 (J Med Chem, 2013)
pIC50: −log10 of the molar value. Calls of active or inactive are those of the source. The calls are words filed in the database; no cut-off is given here.

What was measured:
PANC-1 [1] = assay: Induction of mitochondrial transmembrane depolarization in human PANC1 cells at 30 uM after 24 hrs by JC1 staining-based flow cytometric analysis (reference value: 2.7%); format: functional
PANC-1 [2] = assay: Induction of apoptosis in human PANC1 cells assessed as procaspase-9 cleavage at 50 uM after 24 hrs by Western blot analysis; format: functional, cell-based
How it was run: (§1)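 Cells (1.5 × 10^6) exposed 24 h to compound (25 or 50 μM). 50 μg protein per lane resolved on 10% SDS-PAGE and transferred to nitrocellulose. Membrane blocked in 2% TBS-BSA, then probed with primary antibody overnight at 4 °C and HRP secondary. Detection by ECL, with β-actin as loading control. Untreated control run in parallel.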

[3] = Cytotoxicity against human U87MG cells assessed as growth inhibition after 48 hrs by MTT assay; conditions: U-87 MG
SW480 = assay: Cytotoxicity against human SW480 cells assessed as growth inhibition after 48 hrs by MTT assay; conditions: SW480, 48 h
T98G [4] = assay: Induction of apoptosis in human T98G cells assessed as procaspase-7 cleavage at 50 uM after 24 hrs by Western blot analysis; format: functional, cell-based; how it was run: as §1
T98G [5] = assay: Induction of apoptosis in human T98G cells assessed as PARP cleavage at 50 uM after 24 hrs by Western blot analysis; format: functional, cell-based; how it was run: as §1
[6] = Cytotoxicity against human Panc 10.05 cells assessed as growth inhibition after 48 hrs by MTT assay; conditions: Panc1005, 48 h
T98G [7] = assay: Downregulation of Bcl-xL expression in human T98G cells at 50 uM after 24 hrs by Western blot analysis; format: functional, cell-based
How it was run: (§2)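 Cells (1.5 × 10^6) treated 24 h at 25 or 50 μM; 50 μg protein per lane on 10% SDS-PAGE, nitrocellulose, 2% TBS-BSA block, primary antibody overnight at 4 °C, HRP secondary, ECL detection; β-actin loading control; untreated controls in parallel.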

T98G [8] = assay: Induction of apoptosis in human T98G cells at 30 uM after 24 hrs by dUTP-FITC staining-based TUNEL assay (reference value: 1.88%); format: functional
MIA PaCa-2 = assay: Cytotoxicity against human MIAPaCa2 cells assessed as growth inhibition after 48 hrs by MTT assay; conditions: MIA PaCa-2, 48 h
[9] = Cytotoxicity against human LN229 cells assessed as growth inhibition after 48 hrs by MTT assay; conditions: LN-229, 48 h
HeLa = assay: Cytotoxicity against human HeLa cells assessed as growth inhibition after 48 hrs by MTT assay
PANC-1 [10] = assay: Induction of apoptosis in human PANC1 cells at 30 uM after 24 hrs by dUTP-FITC staining-based TUNEL assay (reference value: 0.17%); format: functional
PANC-1 [11] = assay: Downregulation of total Bid expression in human PANC1 cells at 50 uM after 24 hrs by Western blot analysis; format: functional, cell-based; how it was run: as §2
[12] = Cytotoxicity against human A172 cells assessed as growth inhibition after 48 hrs by MTT assay; conditions: A 172, 48 h
PANC-1 [13] = assay: Induction of apoptosis in human PANC1 cells assessed as procaspase-8 cleavage at 50 uM after 24 hrs by Western blot analysis; format: functional, cell-based; how it was run: as §2
T98G [14] = assay: Induction of mitochondrial transmembrane depolarization in human T98G cells at 30 uM after 24 hrs by JC1 staining-based flow cytometric analysis (reference value: 10.26%); format: functional
K562 = assay: Cytotoxicity against human K562 cells assessed as growth inhibition after 48 hrs by MTT assay; conditions: K562, 48 h
T98G [15] = assay: Induction of apoptosis in human T98G cells assessed as procaspase-8 cleavage at 50 uM after 24 hrs by Western blot analysis; format: functional, cell-based; how it was run: as §1
MOLT-4 = assay: Cytotoxicity against human MOLT4 cells assessed as growth inhibition after 48 hrs by MTT assay; conditions: MOLT-4, 48 h
MOLT-3 = assay: Cytotoxicity against human MOLT3 cells assessed as growth inhibition after 48 hrs by MTT assay; conditions: MOLT-3, 48 h
[16] = Cytotoxicity against human U373MG cells assessed as growth inhibition after 48 hrs by MTT assay; conditions: U373 MG
PANC-1 [17] = assay: Downregulation of Bcl-xL expression in human PANC1 cells at 50 uM after 24 hrs by Western blot analysis; format: functional, cell-based; how it was run: as §2
T98G [18] = assay: Induction of apoptosis in human T98G cells assessed as induction of DNA damage at 20 uM after 24 hrs by comet assay relative to untreated control; format: functional
How it was run: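 T98G cells (1 × 10^5) treated 24 h with 0 or 20 μM. About 20000 cells embedded in 0.5% low-melting agarose and lysed overnight at 4 °C at pH 10. Alkaline electrophoresis (pH 13) for 30 min at 300 mA at 4 °C, then ethidium bromide staining. Tail length (nucleus centre to tail tip) from ≥20 comets, reported as mean ± SD.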

NCI-H23 = assay: Cytotoxicity against human NCI-H23 cells assessed as growth inhibition after 48 hrs by MTT assay; conditions: NCI-H23, 48 h
HCT-116 = assay: Cytotoxicity against human HCT116 cells assessed as growth inhibition after 48 hrs by MTT assay; conditions: HCT-116, 48 h
PANC-1 [19] = assay: Induction of apoptosis in human PANC1 cells assessed as PARP cleavage at 50 uM after 24 hrs by Western blot analysis; format: functional, cell-based; how it was run: as §2
PANC-1 [20] = assay: Induction of apoptosis in human PANC1 cells at 30 uM after 24 hrs by 7-AAD-based FACS flow cytometric analysis (reference value: 5.18%); format: functional
T98G [21] = assay: Cytotoxicity against human T98G cells assessed as growth inhibition after 48 hrs by MTT assay
PANC-1 [22] = assay: Cytotoxicity against human PANC1 cells assessed as growth inhibition after 48 hrs by MTT assay; conditions: PANC-1, 48 h
T98G [23] = assay: Induction of apoptosis in human T98G cells assessed as procaspase-9 cleavage at 50 uM after 24 hrs by Western blot analysis; format: functional, cell-based; how it was run: as §1
A549 = assay: Cytotoxicity against human A549 cells assessed as growth inhibition after 48 hrs by MTT assay; conditions: A549, 48 h
[24] = Binding affinity to DNA (unknown origin) at 100 uM after 2 hrs by UV-Vis absorption spectroscopic analysis
How it was run: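 DNA (100 μg/mL; stock 1.0 mg/mL in 50 mM Tris-HCl pH 7.5, 50 mM NaCl) with ligand fixed at 100 μM; incubated at 37 °C, then diluted six-fold; absorbance scanned 220–350 nm at 25 °C, 1 cm quartz cell; 260 nm band monitored.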

[25] = Cytotoxicity against human CEMC-7 cells assessed as growth inhibition after 48 hrs by MTT assay; conditions: CEMC-7, 48 h
T98G [26] = assay: Cytotoxicity against human T98G cells assessed as growth inhibition at 50 uM by MTT assay; format: functional, cell-based; conditions: TDE = time-dependent effect
T98G [27] = assay: Downregulation of total Bid expression in human T98G cells at 50 uM after 24 hrs by Western blot analysis; format: functional, cell-based; how it was run: as §2
ASPC1 = assay: Cytotoxicity against human AsPC1 cells assessed as growth inhibition after 48 hrs by MTT assay; conditions: ASPC1, 48 h
REH = assay: Cytotoxicity against human REH cells assessed as growth inhibition after 48 hrs by MTT assay
PANC-1 [28] = assay: Induction of apoptosis in human PANC1 cells assessed as procaspase-7 cleavage at 50 uM after 24 hrs by Western blot analysis; format: functional, cell-based; how it was run: as §2
T98G [29] = assay: Induction of apoptosis in human T98G cells at 30 uM after 24 hrs by 7-AAD-based FACS flow cytometric analysis (reference value: 5.3%); format: functional

CC(C)=CCC[C@]1(C)C=Cc2c(c(C)cc3c2[nH]c2ccccc23)O1
Activity (PANC-1 [1]): 15.3% | Activity (PANC-1 [2]): Active | pIC50 [3]: 4.60 | pIC50 (SW480): 4.60 | Activity (T98G [4]): Active | Activity (T98G [5]): Active | pIC50 [6]: 4.60 | Activity (T98G [7]): Active | Activity (T98G [8]): 9.58% | pIC50 (MIA PaCa-2): 4.60 | pIC50 [9]: 4.60 | pIC50 (HeLa): 4.60 | Activity (PANC-1 [10]): 1.13% | Activity (PANC-1 [11]): Active | pIC50 [12]: 4.60 | Activity (PANC-1 [13]): Active | Activity (T98G [14]): 16.72% | pIC50 (K562): 4.60 | Activity (T98G [15]): Active | pIC50 (MOLT-4): 4.60 | pIC50 (MOLT-3): 4.60 | pIC50 [16]: 4.60 | Activity (PANC-1 [17]): Active | Activity (T98G [18]): inactive | pIC50 (NCI-H23): 4.60 | pIC50 (HCT-116): 4.60 | Activity (PANC-1 [19]): Active | Activity (PANC-1 [20]): 17.06% | pIC50 (T98G [21]): 4.60 | pIC50 (PANC-1 [22]): 4.60 | Activity (T98G [23]): Active | pIC50 (A549): 4.60 | Activity [24]: Active | pIC50 [25]: 4.60 | growth inhibition (GI) (T98G [26]): tde | Activity (T98G [27]): Active | pIC50 (ASPC1): 4.60 | pIC50 (REH): 4.60 | Activity (PANC-1 [28]): Active | Activity (T98G [29]): 10.13%
